Consider 3 sequences from paper PMC2194103 (The Journal of Experimental Medicine, 2002).

In experiment [1] the test system is peripheral CD4+ T cells of the 1B6 transgenic mouse. The experiment is described as follows: Proliferation of naive ex-vivo 1B6 TCR transgenic T cells. The format is cell-based. The note with it: LNCs from 1B6 TCR transgenic mouse, [3H]thymidine added after 48 h; Fig. 1. In short, it runs like this: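 Lymph node cells from a 1B6 TCR transgenic mouse were stimulated in culture with different peptide ligands. Per the general proliferation method, cultures were run in triplicate. After 48 h, [3H]thymidine (1 μCi/well) was added for the final 16 h before harvest. Incorporation was read by scintillation counting.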

In the next experiment the target is T1, I-A^s (Mus musculus, UniProt P06345+P14437).
T1 sequence (P14437 1-233): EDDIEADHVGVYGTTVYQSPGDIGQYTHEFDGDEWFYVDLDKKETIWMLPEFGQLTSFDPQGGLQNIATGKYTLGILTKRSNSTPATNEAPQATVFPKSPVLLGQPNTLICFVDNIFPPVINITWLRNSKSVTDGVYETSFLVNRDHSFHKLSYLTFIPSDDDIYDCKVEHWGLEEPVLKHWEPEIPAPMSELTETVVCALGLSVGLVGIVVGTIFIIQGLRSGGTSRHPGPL
T1 sequence (P06345 28-263): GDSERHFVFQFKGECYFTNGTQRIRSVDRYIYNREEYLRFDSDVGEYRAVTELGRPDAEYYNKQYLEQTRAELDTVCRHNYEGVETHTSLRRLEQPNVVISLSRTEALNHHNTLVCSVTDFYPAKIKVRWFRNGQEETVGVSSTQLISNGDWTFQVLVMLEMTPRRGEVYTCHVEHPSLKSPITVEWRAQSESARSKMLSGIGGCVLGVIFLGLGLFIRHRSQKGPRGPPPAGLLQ
The note with it: binding to I-A^s relative to W144 (1.0); cited from earlier work.

Another experiment concerns Q1.1B6 T cell clone. Conditions: representative experiment; cited from earlier work.
For experiment [2], the system named is CD4+ 1B6 Rag2−/− T cell lines. The experiment is described as follows: Cytokine ELISA on 1B6 T cell lines. The format is cell-based, mouse. Conditions: supernatants after 40 h, Fig. 3. For orientation: In an ELISA, binding on a coated surface is turned into a signal by an enzyme label.

Regarding “HSLGKWLGHPDKF [Ligand W144, reference compound]”, the “Stimulatory potential for proliferation (hierarchy of response)” value (shortened to “Stimulatory potential for proliferation”) in experiment [1] is “weaker ligand”. Also, the “Relative MHC binding” value on I-A^s is given as 1.0. In addition, in the experiment on Q1.1B6 T cell clone, the “Cytokine IFN-γ” value was 420 pg/mL, the “Cytokine IL-2” value is <50 pg/mL, the “Cytokine IL-4” value is <50 pg/mL and the “Cytokine TNF-α” value was <50 pg/mL.

For HSLGKLLGHPDKF [Ligand L144], the “Stimulatory potential for proliferation” value in experiment [1] is “superagonist ligand”. Besides, the “Secretion of IL-2 by desensitized cells” value in experiment [2] is on record as “selectively blunted”. On I-A^s, the “Relative MHC binding” value is listed as 0.8. Also, in the experiment on Q1.1B6 T cell clone, the “Cytokine IL-4” value is 390 pg/mL and the “Cytokine TNF-α” value was 420 pg/mL.

In the case of HSLGKQLGHPDKF [Ligand Q144], in experiment [1], the “Stimulatory potential for proliferation” value is reported as “agonist”. Also, at I-A^s, the “Relative MHC binding” value is listed as 0.6. In addition, in the experiment on Q1.1B6 T cell clone, the “Cytokine IFN-γ” value is given as 9,052 pg/ml, the “Cytokine IL-2” value is <50 pg/mL, the “Cytokine IL-4” value is 200 pg/mL and the “Cytokine TNF-α” value was <50 pg/mL.
